Data: ChEMBL document CHEMBL3272288, “Cannabinoids. Synthesis and central nervous system activity of 8-substituted 10-hydroxy-5,5-dimethyl-5H-[1]benzopyrano[4,3-c]pyridine and derivatives” (1977)
Calls of active or inactive are those of the source. No cut-off for these calls is given here.

Key:
[1] = test system: Mus musculus; assay: Antidepressant activity in mouse assessed as potentiation of (+/-)Dopa-induced motor responses at 5 mg/kg, po challenged with Dopa after 4 hrs compound treatment; format: functional, organism-based; set-up: dose 5 mg/kg
[2] = test system: Rattus norvegicus; assay: Analgesic activity in po dosed Sprague-Dawley rat by tail flick assay; format: functional
[3] = test system: Rattus norvegicus; assay: Antipsychotic activity in Long-Evens rat assessed as reduction in methamphetamine-induced hyperactivity at 10 mg/kg, po; format: functional
[4] = test system: Felis catus; assay: Sedative-hypnotic activity in cat assessed as change in total sleep time at 5 mg/kg, po after 12 hrs; format: functional
Procedure, shortened: (§1)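 Total sleep time was recorded 12 h after drug, with two or more cats per dose. The value is the change in minutes from paired control experiments; a negative value means decreased sleep.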

[5] = test system: Rattus norvegicus; assay: Hyperexcitability activity in Long-Evens black-hooded rat assessed as behavioral responses to tactile stimulation at 80 mg/kg, po; format: functional, organism-based; set-up: dose 80 mg/kg
Procedure, shortened: (§2)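 Rats randomly split into groups of four, dosed orally, then held singly in a sound-attenuated room. At 1, 2, 3 and 4 h each was probed with a wooden rod and scored for exaggerated motor reaction, squeaking and biting (maximum 16 per response). Index is the summed score of the three responses divided by the maximum of 48.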

[6] = test system: Rattus norvegicus; assay: Hyperexcitability activity in Long-Evens black-hooded rat assessed as behavioral responses to tactile stimulation at 20 mg/kg, po; format: functional, organism-based; set-up: dose 20 mg/kg; procedure, shortened: as §2
[7] = test system: Mus musculus; assay: Analgesic activity in po dosed mouse assessed as inhibition of acetic acid-induced writhing; format: functional
[8] = test system: Mus musculus; assay: Antianxiety activity in albino BALB/cJ mouse assessed as decrease in foot shock-induced fighting behavior at 10 mg/kg, po by tranquilizer activity test; format: functional
[9] = test system: Rattus norvegicus; assay: Antianxiety activity in Long-Evens rat assessed as decrease in motor activity at 10 mg/kg, po by tranquilizer activity test; format: functional
[10] = test system: Canis familiaris; assay: Antianxiety activity in po dosed beagle-like dog assessed as minimum dose required to produce moderate ataxia; format: functional, Canis lupus familiaris
Procedure, shortened: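 Minimum dose producing ataxia, with two or more dogs per dose.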

[11] = test system: Rattus norvegicus; assay: Antipsychotic activity in Long-Evens rat assessed as reduction in methamphetamine-induced hyperactivity at 5 mg/kg, po; format: functional
[12] = test system: Felis catus; assay: Sedative-hypnotic activity in cat assessed as change in total sleep time at 0.5 mg/kg, po after 12 hrs; format: functional; procedure, shortened: as §1
[13] = test system: Rattus norvegicus; assay: Hyperexcitability activity in Long-Evens black-hooded rat assessed as behavioral responses to tactile stimulation at 10 mg/kg, po; format: functional, organism-based; set-up: dose 10 mg/kg; procedure, shortened: as §2
[14] = test system: Mus musculus; assay: Antianxiety activity in albino BALB/cJ mouse assessed as decrease in foot shock-induced fighting behavior at 5 mg/kg, po by tranquilizer activity test; format: functional
[15] = test system: Felis catus; assay: Sedative-hypnotic activity in cat assessed as change in total sleep time at 0.1 mg/kg, po after 12 hrs; format: functional; procedure, shortened: as §1
[16] = test system: Rattus norvegicus; assay: Antianxiety activity in Long-Evens rat assessed as decrease in motor activity at 5 mg/kg, po by tranquilizer activity test; format: functional
[17] = test system: Rattus norvegicus; assay: Antipsychotic activity in Long-Evens rat assessed as reduction in methamphetamine-induced hyperactivity at 20 mg/kg, po; format: functional
[18] = test system: Felis catus; assay: Sedative-hypnotic activity in cat assessed as change in total sleep time at 1 mg/kg, po after 12 hrs; format: functional; procedure, shortened: as §1
[19] = test system: Rattus norvegicus; assay: Antipsychotic activity in Long-Evens rat assessed as increase in methamphetamine-induced hyperactivity at 10 mg/kg, po; format: functional
[20] = test system: Rattus norvegicus; assay: Antipsychotic activity in Long-Evens rat assessed as increase in methamphetamine-induced hyperactivity at 20 mg/kg, po; format: functional
[21] = test system: Rattus norvegicus; assay: Antipsychotic activity in Long-Evens rat assessed as increase in methamphetamine-induced hyperactivity at 5 mg/kg, po; format: functional
[22] = test system: Felis catus; assay: Sedative-hypnotic activity in cat assessed as change in total sleep time at 2.5 mg/kg, po after 12 hrs; format: functional; procedure, shortened: as §1
[23] = test system: Rattus norvegicus; assay: Antianxiety activity in Long-Evens rat assessed as decrease in motor activity at 20 mg/kg, po by tranquilizer activity test; format: functional
[24] = test system: Mus musculus; assay: Increase in foot shock-induced fighting behavior in albino BALB/cJ mouse at 5 mg/kg, po by tranquilizer activity test; format: functional
[25] = test system: Rattus norvegicus; assay: Antipsychotic activity in Long-Evens rat assessed as reduction in methamphetamine-induced hyperactivity at 2 mg/kg, po; format: functional
[26] = test system: Rattus norvegicus; assay: Antianxiety activity in Long-Evens rat assessed as decrease in motor activity at 2 mg/kg, po by tranquilizer activity test; format: functional
[27] = test system: Felis catus; assay: Sedative-hypnotic activity in cat assessed as change in total sleep time at 0.25 mg/kg, po after 12 hrs; format: functional; procedure, shortened: as §1

Structure (SMILES) | Activity [1] | ED50 [2] [mg/kg] | inhibition in vivo at 10 mg/kg [3] [%] | ED50 [7] [mg/kg] | inhibition in vivo at 10 mg/kg [8] [%] | inhibition in vivo at 10 mg/kg [9] [%] | Activity [10] [mg/kg] | inhibition in vivo at 5 mg/kg [11] [%] | Activity [13] | inhibition in vivo at 5 mg/kg [16] [%] | other results
CCCCCC(C)C(C)c1cc(OCCCN2CCCCC2)c2c(c1)OC(C)(C)c1ccncc1-2.Cl (stereo not drawn) | Active | > 40 | 15 | – | – | – | – | – | – | – | Time [4]: -153 min; Activity [5]: inactive; Activity [6]: inactive
C#CCN1CCC2=C(C1)c1c(O)cc(C(C)CCCc3ccc(F)cc3)cc1OC2(C)C (stereo not drawn) | Active | 3.7 | – | 5.3 | 47 | 57 | 1 | 25 | Active | – | Time [12]: 99 min
C#CCN1CCC2=C(C1)c1c(O)cc(C(C)C(C)CCCCC)cc1OC2(C)C (stereo not drawn) | Active | 13.8 | – | 4.3 | – | 51 | 1 | 59 | – | – | inhibition in vivo at 5 mg/kg [14]: 48%; Time [15]: 100 min
CC(CCCc1ccc(F)cc1)c1cc(O)c2c(c1)OC(C)(C)c1ccncc1-2 (stereo not drawn) | Active | 5.7 | – | 7.1 | – | – | – | 40 | – | 34 | inhibition in vivo at 5 mg/kg [14]: 58%
C#CCOc1cc(C(C)C(C)CCCCC)cc2c1-c1cnccc1C(C)(C)O2 (stereo not drawn) | Active | > 40 | 31 | > 40 | 6 | – | 2 | – | inactive | 27 | inhibition in vivo at 20 mg/kg [17]: 42%; Time [18]: 82 min; Time [4]: 114 min
CCCCCC(C)C(C)c1cc(OCCCN2CCOCC2)c2c(c1)OC(C)(C)c1ccncc1-2.Cl (stereo not drawn) | Active | > 40 | – | – | – | – | – | – | – | – | Time [4]: -11 min; Activity [5]: inactive; Activity [6]: inactive; Activity [19]: 13%; Activity [20]: 28%
CCCCCC(C)C(C)c1cc(O)c2c(c1)OC(C)(C)c1cc[n+]([O-])cc1-2 (stereo not drawn) | Active | > 40 | – | 8.6 | 44 | 40 | – | – | inactive | 14 | Time [12]: 59 min; Activity [21]: 42%; Activity [19]: 12%
CCCCCC(C)C(C)c1cc(OCC2CC2)c2c(c1)OC(C)(C)c1ccncc1-2 (stereo not drawn) | Active | > 40 | 1 | – | – | – | – | – | – | – | Time [22]: 105 min; Activity [5]: inactive; Activity [6]: inactive
CCCCCC(C)C(C)c1cc(OC)c2c(c1)OC(C)(C)c1ccncc1-2 (stereo not drawn) | Active | > 200 | 12 | 158 | 29 | 37 | 2 | – | inactive | – | inhibition in vivo at 20 mg/kg [23]: 46%; Time [18]: 58 min; Time [4]: 102 min; Activity [5]: inactive; Activity [21]: 15%
CC(CCCc1ccc(F)cc1)c1cc(O)c2c(c1)OC(C)(C)c1cc[n+]([O-])cc1-2 (stereo not drawn) | Active | > 40 | – | > 10 | 24 | – | – | 16 | inactive | 18 | –
CCCCCC(C)C(C)c1cc(OC(=O)CCCN2CCCCC2)c2c(c1)OC(C)(C)c1ccncc1-2.Cl (stereo not drawn) | Active | – | – | 4 | – | 63 | – | 40 | Active | 43 | Activity [24]: 3%
C=CCOc1cc(C(C)CCCc2ccc(F)cc2)cc2c1-c1cnccc1C(C)(C)O2 (stereo not drawn) | Active | > 40 | 20 | – | 17 | – | – | – | – | – | inhibition in vivo at 20 mg/kg [17]: 27%; Activity [6]: inactive
CCCCCC(C)C(C)c1cc(OC(=O)OCC)c2c(c1)OC(C)(C)c1ccncc1-2 (stereo not drawn) | Active | – | – | 5.2 | 12 | – | – | 66 | – | 93 | inhibition in vivo at 2 mg/kg [25]: 37%
CCCCCC(C)C(C)c1cc(OC(C)=O)c2c(c1)OC(C)(C)c1ccncc1-2 (stereo not drawn) | Active | – | – | 3.3 | 48 | – | <5 | 46 | – | 86 | inhibition in vivo at 2 mg/kg [26]: 43%
COc1cc(C(C)CCCc2ccc(F)cc2)cc2c1-c1cnccc1C(C)(C)O2 (stereo not drawn) | Active | > 40 | 48 | – | 65 | – | 10 | – | – | – | Time [4]: 121 min
CCCCCC(C)C(C)c1cc(O)c2c(c1)OC(C)(C)c1ccncc1-2 (stereo not drawn) | Active | 3.07 | – | 3.3 | 36 | – | <1 | 61 | – | 79 | inhibition in vivo at 5 mg/kg [14]: 29%; Time [15]: 225 min; Time [27]: 193 min
CCCCCc1cc(O)c2c(c1)OC(C)(C)[C@@H]1CCC(C)=C[C@@H]21 [DRONABINOL] | Active | 27.2 | – | 43 | – | 39 | 4 | 15 | – | – | inhibition in vivo at 5 mg/kg [14]: 36%; Time [18]: 29 min
